In ChEMBL document CHEMBL1155808, “Antitumor activity of bis-indole derivatives” (J Med Chem, 2008):
Counter-ions that a name gives are not always drawn. Active and inactive are the calls of the source. No cut-off for these calls is given here.

Columns and labels:
[1] = Cytotoxicity against human Non-small cell lung carcinoma cells; assay type: functional; conditions: for CC50: read-out: pLC50 (the source's name) (converted); for TGI: read-out: pTGI (converted)
Summary of the method: (§1)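 NCI 60-cell-line human tumour screen, with subpanels for leukemia, melanoma, lung, colon, kidney, ovary, breast, prostate and CNS. Compounds were dissolved in DMSO and tested at five ten-fold dilutions, highest 10^-4 M (10^-3 M for some). Endpoints were GI50, TGI and LC50, reported as negative log molar. Some compounds were assayed once, others two or three times.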

[2] = Cytotoxicity against human melanoma cells; assay type: functional; conditions: Melanoma cell; for CC50: read-out: pLC50 (the source's name) (converted); for TGI: read-out: pTGI (converted)
Mo7e = assay: Antiproliferative activity against human Mo7e cells after 48 hrs by MTT assay; assay type: functional, cell-based
[3] = Cytotoxicity against human renal cancer cells; assay type: functional; conditions: Cancer cell lines; for CC50: read-out: pLC50 (the source's name) (converted); for TGI: read-out: pTGI (converted); summary of the method: as §1
[4] = Cytotoxicity against human central nervous system cancer cells; assay type: functional; conditions: Cancer cell lines; for CC50: read-out: pLC50 (the source's name) (converted); for TGI: read-out: pTGI (converted); summary of the method: as §1
[5] = Inhibition of plasma membrane electron transport pathway in mitochondrial gene-knockout human HL60p'0 cells by WST1 reduction assay
Summary of the method: (§2)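 Cells at 10^5 per well in 0.1 ml pretreated 30 min with compound in DMSO (<0.1% final), then WST-1/mPMS added (final 500 µM and 20 µM); WST-1 reduction followed in real time at 450 nm; averages ± S.E.M. of four independent experiments.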

[6] = Cytotoxicity against human breast cancer cells; assay type: functional; conditions: Cancer cell lines; for TGI: read-out: pTGI (converted); for CC50: read-out: pLC50 (the source's name) (converted)
Summary of the method: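 MTT cytotoxicity assay in breast cancer cell lines; proliferation expressed as percent growth inhibition relative to vehicle-treated control cells; IC50 reported.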

[7] = Cytotoxicity against human leukemia cells; assay type: functional; conditions: Leukemia cell; for CC50: read-out: pLC50 (the source's name) (converted); for TGI: read-out: pTGI (converted); summary of the method: as §1
[8] = Inhibition of plasma membrane electron transport pathway in human HL60 cells by WST1 reduction assay; assay type: cell-based; conditions: HL-60; summary of the method: as §2
[9] = Cytotoxicity against human ovarian cancer cells; assay type: functional; conditions: Cancer cell lines; for CC50: read-out: pLC50 (the source's name) (converted); for TGI: read-out: pTGI (converted)
[10] = Cytotoxicity against human colon cancer cells; assay type: functional; conditions: Cancer cell lines; for CC50: read-out: pLC50 (the source's name) (converted); for TGI: read-out: pTGI (converted); summary of the method: as §1
[11] = Cytotoxicity against human prostate cancer cells; assay type: functional; conditions: Cancer cell lines; for CC50: read-out: pLC50 (the source's name) (converted); for TGI: read-out: pTGI (converted); summary of the method: as §1
HEL = assay: Antiproliferative activity against human HEL cells after 48 hrs by MTT assay; assay type: functional, cell-based
B1647 = assay: Antiproliferative activity against human B1647 cells after 48 hrs by MTT assay; assay type: functional, cell-based
[12] = Inhibition of plasma membrane electron transport pathway in human HL60 cells at 200 uM by WST1 reduction assay; assay type: cell-based; conditions: HL-60

| Structure (SMILES) | GI50 [1] | GI50 [2] | Activity (Mo7e) | GI50 [3] | GI50 [4] | IC50 [5] | GI50 [6] | TGI [6] | GI50 [7] | IC50 [8] | GI50 [9] | GI50 [10] | GI50 [11] | Activity (HEL) | Activity (B1647) | TGI [1] | CC50 [2] | TGI [2] | CC50 [3] | TGI [4] | further results |
| --- | --- | --- | --- | --- | --- | --- | --- | --- | --- | --- | --- | --- | --- | --- | --- | --- | --- | --- | --- | --- | --- |
| COc1cc2c(cc1C)NC(=O)/C2=C/c1cccc(/C=C2/C(=O)Nc3cc(C)c(OC)cc32)n1 | 83.2 µM | 79.4 µM | Active | 52.5 µM | 89.1 µM | > 117 µM | 74.1 µM | 93.3 µM | 4.37 µM | > 117 µM | 89.1 µM | 49 µM | 33.9 µM | Active | Active |  |  |  |  |  | CC50 [7]: 91.2 µM; TGI [7]: 60.3 µM |
| Cc1cc2c(cc1O)/C(=C\c1cccc(/C=C3/C(=O)Nc4cc(C)c(O)cc43)n1)C(=O)N2 | 85.1 µM | 87.1 µM | Active | 67.6 µM |  | > 117 µM | 70.8 µM | 87.1 µM | 27.5 µM | > 117 µM | 75.9 µM | 72.4 µM | 66.1 µM | Active | Active |  |  |  |  |  |  |
| O=C1Nc2ccc(F)cc2/C1=C\c1cccc(/C=C2/C(=O)Nc3ccc(F)cc32)n1 | 7.24 µM | 2.04 µM | Active | 4.17 µM | 3.8 µM | > 117 µM | 2.95 µM | 14.5 µM | 1.17 µM | > 117 µM | 4.17 µM | 2.14 µM | 3.47 µM | Active | Active | 26.3 µM | 36.3 µM | 4.9 µM | 51.3 µM | 11.5 µM | CC50 [1]: 79.4 µM; TGI [3]: 12.9 µM; CC50 [4]: 53.7 µM; CC50 [6]: 50.1 µM; TGI [7]: 7.76 µM; CC50 [9]: 81.3 µM; CC50 [10]: 39.8 µM; TGI [10]: 5.37 µM; CC50 [11]: 74.1 µM; TGI [11]: 12.3 µM |
| O=C1Nc2ccc(Br)cc2/C1=C\c1cccc(/C=C2/C(=O)Nc3ccc(Br)cc32)n1 | 11 µM | 10 µM |  | 7.94 µM | 3.72 µM |  | 6.17 µM | 18.2 µM |  |  | 9.77 µM | 10.5 µM | 6.46 µM |  |  | 28.2 µM | 52.5 µM | 23.4 µM | 51.3 µM | 14.1 µM | CC50 [1]: 63.1 µM; TGI [3]: 21.9 µM; CC50 [4]: 40.7 µM; CC50 [6]: 53.7 µM; CC50 [9]: 58.9 µM; TGI [9]: 25.7 µM; CC50 [10]: 52.5 µM; TGI [10]: 24.5 µM; CC50 [11]: 55 µM; TGI [11]: 20.9 µM |
| CC[C@]1(O)C[C@H]2CN(CCc3c([nH]c4ccccc34)[C@@](C(=O)OC)(c3cc4c(cc3OC)N(C=O)[C@H]3[C@@](O)(C(=O)OC)[C@H](OC(C)=O)[C@]5(CC)C=CCN6CC[C@]43[C@@H]65)C2)C1 [VINCRISTINE SULFATE] | 0.251 µM | 0.158 µM |  | 0.316 µM | 0.126 µM |  | 0.316 µM |  | 0.1 µM |  | 0.316 µM | 0.1 µM | 0.126 µM |  |  |  |  |  | 251 µM |  | CC50 [4]: 200 µM; CC50 [6]: 316 µM; CC50 [7]: 631 µM; CC50 [9]: 316 µM; CC50 [10]: 79.4 µM; CC50 [11]: 316 µM |
| O=C1Nc2ccc(S(=O)(=O)O)cc2/C1=C\c1cccc(/C=C2/C(=O)Nc3ccc(S(=O)(=O)O)cc32)n1 |  | 95.5 µM |  | 85.1 µM |  |  |  |  | 93.3 µM |  |  |  |  |  |  |  |  |  |  |  |  |
| O=C1Nc2cc(Cl)ccc2/C1=C\c1cccc(/C=C2/C(=O)Nc3cc(Cl)ccc32)n1 | 3.72 µM | 1.78 µM | Active | 1.07 µM | 2.24 µM | > 117 µM | 2.29 µM | 13.5 µM | 1.45 µM | > 117 µM | 3.02 µM | 1.74 µM | 3.39 µM | Active | Active | 14.8 µM | 21.4 µM | 6.17 µM | 20 µM | 7.76 µM | CC50 [1]: 57.5 µM; TGI [3]: 3.31 µM; CC50 [4]: 36.3 µM; CC50 [6]: 52.5 µM; CC50 [7]: 95.5 µM; TGI [7]: 8.13 µM; CC50 [9]: 63.1 µM; TGI [9]: 19.5 µM; CC50 [10]: 25.1 µM; TGI [10]: 4.9 µM; CC50 [11]: 70.8 µM; TGI [11]: 40.7 µM |
| CC(=O)n1c(=O)/c(=C/c2c[nH]c3ccccc23)n(C(C)=O)c(=O)/c1=C/c1c[nH]c2ccccc12 | 85.1 µM | 87.1 µM | Active | 29.5 µM | 75.9 µM | > 117 µM | 66.1 µM |  | 93.3 µM | > 117 µM | 79.4 µM |  |  | Active | Active |  |  |  |  |  | Activity [12]: inactive |
| CN(C)c1ccc2c(c1)/C(=C\c1cccc(/C=C3/C(=O)Nc4ccc(N(C)C)cc43)n1)C(=O)N2 | 5.25 µM | 4.37 µM | Active | 8.71 µM | 4.37 µM | > 117 µM | 6.03 µM | 69.2 µM | 2.34 µM | > 117 µM | 7.59 µM | 6.76 µM | 3.55 µM | Active | Active | 43.7 µM | 60.3 µM | 30.2 µM |  | 44.7 µM | CC50 [4]: 89.1 µM; TGI [7]: 9.55 µM; TGI [10]: 38.9 µM; Activity [12]: inactive; TGI [11]: 29.5 µM |
| COc1ccc2c(c1)/C(=C\c1cccc(/C=C3/C(=O)N(C)c4ccc(OC)cc43)n1)C(=O)N2C | 2.45 µM | 1.05 µM |  | 1.51 µM | 3.24 µM |  | 1.62 µM |  | 38 µM |  | 2.57 µM | 1.45 µM | 2.09 µM |  |  | 19.1 µM | 8.91 µM | 3.8 µM | 20.9 µM | 14.8 µM | CC50 [1]: 74.1 µM; TGI [3]: 5.25 µM; CC50 [6]: 63.1 µM; CC50 [10]: 11.7 µM; TGI [10]: 3.39 µM |
| O=C1Nc2ccccc2/C1=c1/[nH]c(=O)/c(=C2/C(=O)Nc3ccccc32)[nH]c1=O | 85.1 µM |  |  | 83.2 µM | 74.1 µM |  | 85.1 µM |  |  |  | 97.7 µM |  |  |  |  |  |  |  |  |  |  |
| O=C(O)CCC(=O)c1ccc2c(c1)/C(=C\c1cccc(/C=C3/C(=O)Nc4ccc(C(=O)CCC(=O)O)cc43)n1)C(=O)N2 |  |  |  |  | 30.2 µM |  |  |  | 15.5 µM |  |  |  |  |  |  |  |  |  |  | 61.7 µM |  |
| O=c1[nH]/c(=C\c2c[nH]c3ccccc23)c(=O)[nH]/c1=C\c1c[nH]c2ccccc12 | 97.7 µM | 55 µM | Active | 70.8 µM | 64.6 µM | > 117 µM | 64.6 µM |  |  | > 117 µM |  |  |  | Active | Active |  |  |  |  |  | Activity [12]: inactive |
| COc1ccc2[nH]cc(/C=c3\[nH]c(=O)/c(=C/c4c[nH]c5ccc(OC)cc45)[nH]c3=O)c2c1 |  | 72.4 µM |  |  |  |  | 79.4 µM |  |  |  | 89.1 µM |  |  |  |  |  |  |  |  |  |  |
| CN1C(=O)/C(=C/c2cccc(/C=C3/C(=O)N(C)c4ccccc43)n2)c2ccccc21 | 12 µM | 4.9 µM | Active | 10 µM | 7.59 µM | > 117 µM | 8.91 µM | 33.1 µM | 3.09 µM | > 117 µM | 10 µM | 10 µM | 13.5 µM | Active | Active | 30.2 µM | 43.7 µM | 22.4 µM | 46.8 µM | 29.5 µM | TGI [3]: 23.4 µM; CC50 [4]: 50.1 µM; TGI [9]: 29.5 µM; TGI [10]: 28.2 µM; Activity [12]: inactive |
| O=C1Nc2ccc(C(=O)O)cc2/C1=C\c1cccc(/C=C2/C(=O)Nc3ccc(C(=O)O)cc32)n1 |  |  | Active |  | 72.4 µM | > 117 µM |  |  | 6.17 µM | > 117 µM |  |  |  | Active | Active |  |  |  |  | 87.1 µM | CC50 [7]: 34.7 µM; TGI [7]: 21.4 µM; Activity [12]: inactive |
| O=C1Nc2ccccc2/C1=C\c1cccc(/C=C2/C(=O)Nc3ccccc32)n1 | 0.813 µM | 0.302 µM |  |  | 0.575 µM |  | 0.49 µM |  | 0.234 µM |  | 0.589 µM | 0.282 µM | 0.631 µM |  |  | 3.16 µM | 4.68 µM | 0.933 µM | 5.37 µM | 1.82 µM | CC50 [1]: 22.4 µM; TGI [3]: 1.62 µM; CC50 [4]: 7.08 µM; CC50 [6]: 57.5 µM; TGI [7]: 1.95 µM; CC50 [9]: 6.61 µM; TGI [9]: 1.78 µM; CC50 [10]: 6.46 µM; TGI [10]: 0.776 µM; CC50 [11]: 24.5 µM; TGI [11]: 2.69 µM |
